# Source: ChEMBL document CHEMBL1129956, “4-substituted-3-phenylquinolin-2(1H)-ones: acidic and nonacidic glycine site N-methyl-D-aspartate antagonists with in vivo activity” (J Med Chem, 1997)
# Experiments:
# Mus musculus [1] = assay: compound was evaluated in vivo for their ability to protect against audiogenic seizure in DBA/2 mice when administered 10 mg/kg ip 30 min prior to noise stimulation out of 8 mice tested; type: functional; conditions: route intraperitoneal
# Procedure, shortened: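 DBA/2 mice given compound intraperitoneally 30 min before noise stimulation, with protection from audiogenic seizure scored. Results are reported as an ED50 (mg/kg) or as number of mice protected per number tested at a single dose.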
# Mus musculus [2] = assay: Evaluated in vivo for their ability to protect against audiogenic seizure in DBA/2 mice when administered 20 mg/kg ip 30 min prior to noise stimulation out of 8 mice tested; conditions: route intraperitoneal
# [3] = target: Glutamate receptor ionotropic, NMDA 1 (Rattus norvegicus, UniProt P35439); assay: In vitro ability to displace [3H]L-689,560 binding to glycine site on the N-methyl-D-aspartate (NMDA) glutamate receptor 1 from rat cortical membranes
# Procedure, shortened: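 Glycine-site antagonist [3H]L-689,560 displaced from rat cortex/hippocampus membranes. IC50 (concentration inhibiting 50% of specific binding) taken from 5-point inhibition curves as the geometric mean of at least three experiments. A compound giving under 50% inhibition at 100 μM in two experiments is reported as >100 μM.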
structure (smiles),measurement,setting,value
N#CCOc1c(-c2cccc(Oc3ccccc3)c2)c(O)nc2cc(Cl)ccc12,No. of mice protected,Mus musculus [1],1
same,No. of mice protected,Mus musculus [2],8
same,IC50,[3],1200 nM
